From PubChem
An excerpt weighted towards active compounds, which were near 2.2% of everything screened.
Diaph inh CS: diaphorase inhibition or chemical oxidation counter-screen; diaphorase resazurin-to-resorufin fluorescence, NADH, 16 min; bacterial (C. kluyveri) enzyme, not human; inhibition, % at 20 µM; 190,000 tested, 0.69% active;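 active means primary screen inhibition at 20 µM above a set limit, cut at about 50% in these data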;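 further: plate controls were DMSO with full reaction for no effect and wells lacking NADH for full effect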
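Assay system: diaphorase enzyme from Clostridium kluyveri; Input: enzyme working solution with 0.14 U/mL diaphorase; Timing: 16 min at room temperature; Technique: resorufin fluorescence, excitation 544 nm, emission 590 nm; Benchmarks: positive control minus NADH, DMSO neutral control.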
Diaphorase act: diaphorase activation or chemical reduction counter-screen; 190,000 tested, 0.005% active; activation factor at 20 µM; AID 1229; Diaphorase/resazurin coupled assay, resorufin fluorescence, 16 min; stronger effect = higher value; 1 = vehicle wells, 0 = NADH-free wells;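 active means diaphorase activity raised at least twofold by the compound at 20 µM; inactive means activation factor below 2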
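Assay system: Purified diaphorase enzyme from Clostridium kluyveri | Amount: Enzyme 0.07 U/mL final | Dosing: Compound 20 µM once, DMSO 1% | Timing: 16 min reaction at room temperature | Detection: Fluorescence, excitation 544 nm and emission 590 nm | Evaluation: Higher resorufin formation from activation or reduction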
ROMK mod: human ROMK K+ channel modulation, primary screen; P48048; Tet-inducible ROMK, thallium flux fluorescence; actives lie on both sides; B-score at 10 µM; 130,000 tested, 2% active;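 active means signal ratio slope over the read window, or its plate-corrected B-score, at least 3 SD from the plate mean, either direction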;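 further: B-score of the F/F0 ratio slope over 7 to 12 s after thallium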
PMI act satM6P: PMI (human) activation, high substrate | P34949 | coupled PMI enzyme assay, resazurin fluorescence, 20 min; stronger effect = higher value; 1 = untreated enzyme, 0 = substrate-free blank | activation factor at 20 µM | 190,000 tested, 0.34% active;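 active means activation factor of 2 or more at 20 µM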
Target sequence (P34949 whole entry, looked up): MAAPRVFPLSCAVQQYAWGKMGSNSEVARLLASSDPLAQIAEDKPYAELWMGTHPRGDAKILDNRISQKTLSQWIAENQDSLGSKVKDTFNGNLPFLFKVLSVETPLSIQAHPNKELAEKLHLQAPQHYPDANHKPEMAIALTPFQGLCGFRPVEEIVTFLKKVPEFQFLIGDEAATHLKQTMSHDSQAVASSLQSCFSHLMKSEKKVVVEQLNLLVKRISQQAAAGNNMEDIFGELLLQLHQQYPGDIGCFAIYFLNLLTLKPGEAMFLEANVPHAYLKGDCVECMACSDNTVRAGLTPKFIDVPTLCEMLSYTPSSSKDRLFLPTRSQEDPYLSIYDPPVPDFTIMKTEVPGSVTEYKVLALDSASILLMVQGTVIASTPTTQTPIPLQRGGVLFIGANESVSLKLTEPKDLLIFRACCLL
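Material: human phosphomannose isomerase with PGI, G6PDH, diaphorase coupling enzymes; amount: PMI at 15 ng/mL final; also added: Mannose-6-phosphate 1.0 mM (near-saturating) plus 0.22 mM NADP+; incubation: enzyme reaction with compound 20 min at room temperature; signal: resorufin fluorescence (Ex 544/Em 590 nm) from resazurin via diaphorase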
PMI activator: activators of human phosphomannose isomerase | P34949 | purified human PMI, coupled resazurin fluorescence, 20 min; stronger effect = higher value; 1 = vehicle control, 0 substrate-free wells | activation factor at 20 µM | 190,000 tested, 0.005% active | AID 1214;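 active means activation factor of 2 or more at 20 µM, relative to plate controls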
G6PDH counter: inhibits Leuconostoc G6PDH, flagging false hits in G6PDH-based assays; Purified L. mesenteroides G6PDH, diaphorase/resazurin coupled fluorescence, 45 min; 200,000 tested, 0.12% active; inhibition, % at 5 µM; in the data active means inhibition above about 50%
The depositor's hits bear a star.

For Cc1ccccc1C(=O)NNC(=S)NC(=O)c1ccccc1 the results were Diaph inh CS 6, Diaphorase act 0.9, ROMK mod 2.3*, PMI act satM6P 1.5, PMI activator 1.1 and G6PDH counter 2.
For O=C(NC(=S)NNC(=O)c1cnccn1)c1ccc(F)cc1 the results were Diaph inh CS 64*, Diaphorase act 0.4, ROMK mod 0.54, PMI act satM6P 1.1, PMI activator 0.7 and G6PDH counter -4.
`CC(=O)Oc1c(C)cc(O)c2ccccc12` gave Diaph inh CS 33, Diaphorase act 0.7, ROMK mod 0.083, PMI act satM6P 0.8, PMI activator 0.7 and G6PDH counter 51*.
CCOc1ccc(-c2nnc3ccc(SC(C)C)nn23)cc1 was read as Diaph inh CS 60*, Diaphorase act 0.4, PMI act satM6P 1, PMI activator 0.9 and G6PDH counter 15.
`CN(C)CCNC(=O)/C=C/c1cn(-c2ccccc2)nc1-c1cc2ccccc2oc1=O` gave Diaph inh CS -10, Diaphorase act 1.1, PMI act satM6P 1, PMI activator 1 and G6PDH counter 0.
Screening C=CCN1C(=O)C(CC(=O)Nc2ccc(OC)cc2)SC1=Nc1ccc(S(N)(=O)=O)cc1 (centres undefined) returned Diaph inh CS 5, Diaphorase act 0.9, ROMK mod -0.037, PMI act satM6P 1.1, PMI activator 1 and G6PDH counter 1.
For Cc1cnc(NC(=O)c2cncc(Br)c2)s1 the results were Diaph inh CS 8, Diaphorase act 0.9, ROMK mod -0.012, PMI act satM6P 1, PMI activator 1 and G6PDH counter -1.
For CCOP(=O)(OCC)c1nc(/C=C/c2ccccc2)oc1NCc1ccccc1 the results were Diaph inh CS 54*, Diaphorase act 0.5, PMI act satM6P 0.9, PMI activator 0.9 and G6PDH counter 6.
`CC1(C)Cc2c(sc3[nH]c(=S)n(Cc4ccco4)c(=O)c23)CO1` gave Diaph inh CS 32, Diaphorase act 0.7, ROMK mod 1, PMI act satM6P 1, PMI activator 0.9 and G6PDH counter 5.
Cc1cc(O)c(/C=N/Nc2cccc(Cl)c2)c(=O)o1 was read as Diaph inh CS 11, Diaphorase act 0.9, ROMK mod 0.18, PMI act satM6P 2.5*, PMI activator 1.5 and G6PDH counter -7.
Cc1cc(C2=NNC(=Nc3ccccc3)SC2)c(C)n1C was read as Diaph inh CS -14, Diaphorase act 1.1, ROMK mod -0.59, PMI act satM6P 2*, PMI activator 1.8 and G6PDH counter -2.
`CCOC(=O)/C(C#N)=C/C=C1\C=Cc2ccccc2N1CC` gave Diaph inh CS 15, Diaphorase act 0.9, ROMK mod -1.1, PMI act satM6P 0.5, PMI activator 0.8 and G6PDH counter 25.
`COc1cc2c(cc1NC(=S)Nc1cccc(C(F)(F)F)c1)oc1ccccc12` gave Diaph inh CS 11, Diaphorase act 0.9, PMI act satM6P 0.9, PMI activator 0.9 and G6PDH counter 4.
For CCOC(=O)N1CCC(NC(=O)c2ccc3c(Cl)c4c(nc3c2)CCCC4)CC1 the results were Diaph inh CS 5, Diaphorase act 0.9, ROMK mod -2.5*, PMI act satM6P 0.9, PMI activator 1 and G6PDH counter 14.
Cc1cc2c(N)cccc2nn1 was read as Diaph inh CS 44, Diaphorase act 0.6, ROMK mod 1.1, PMI act satM6P 1.3, PMI activator 0.9 and G6PDH counter 52*.
`Nc1cccc2nc3ccccc3cc12` gave Diaph inh CS 10, Diaphorase act 0.9, ROMK mod -0.081, PMI act satM6P 0.9, PMI activator 0.9 and G6PDH counter 0.
Screening COC(=O)c1cc(O)c(OCc2ccccc2)c(O)c1 returned Diaph inh CS 10, Diaphorase act 0.9, PMI act satM6P 0.9, PMI activator 0.9 and G6PDH counter -8.
For COc1cc(C2NC(=O)NC(C)=C2C(C)=O)ccc1O (centres undefined) the results were ROMK mod 0.0066.
`COC(=O)C1=NN(C(C)(C)CC(C)=O)C2C(=O)N(C3CCCCC3)C(=O)C12` (centres undefined) gave Diaph inh CS 5, Diaphorase act 1, PMI act satM6P 1.1, PMI activator 1 and G6PDH counter 0.
Cc1ccc(S(=O)(=O)N2CCN(C(=O)N3CCOCC3)C2c2ccc(N(C)C)cc2)cc1 (centres undefined) was read as Diaph inh CS 16, Diaphorase act 0.8, ROMK mod 1.4, PMI act satM6P 0.9, PMI activator 0.9 and G6PDH counter -17.
Screening COc1cccc2c1C(=O)C=C(C)C2=O returned Diaph inh CS 0, Diaphorase act 1, ROMK mod -1.9, PMI act satM6P 0.5, PMI activator 1 and G6PDH counter 54*.
CC1CCN(c2ccc(NC(=O)Cc3ccccc3)cc2)CC1 was read as Diaph inh CS 14, Diaphorase act 0.9, ROMK mod -0.039, PMI act satM6P 0.8, PMI activator 0.9 and G6PDH counter 11.
`C(=C\c1ccco1)/C1=NN(c2ccccc2)C(c2ccco2)C1` (centres undefined) gave Diaph inh CS 13, Diaphorase act 0.9, PMI act satM6P 2.2*, PMI activator 1.6 and G6PDH counter -1.
`CC(=O)NC(c1ccccc1)c1cc([N+](=O)[O-])c2cccnc2c1O` (centres undefined) gave Diaph inh CS 56*, Diaphorase act 0.4, ROMK mod 0.0016, PMI act satM6P 0.4, PMI activator 0.7 and G6PDH counter 61*.
Cc1c(/C=N/O)c2ccccn2c1C=O was read as Diaph inh CS -1, Diaphorase act 1, ROMK mod 0.7, PMI act satM6P 1, PMI activator 1.1 and G6PDH counter 1.
Clc1ncc(CN2CCN(c3ccccc3)CC2)s1 was read as Diaph inh CS 13, Diaphorase act 0.9, ROMK mod 0.86, PMI act satM6P 1, PMI activator 1.1 and G6PDH counter 7.
For O=c1cc(CN2CCCc3ccccc32)nc2sccn12 the results were Diaph inh CS 7, Diaphorase act 0.9, ROMK mod -0.98, PMI act satM6P 2.1*, PMI activator 1.8 and G6PDH counter 10.
For C/C(=N\NC(=O)c1c(Cl)c(C)nn1C)c1cccc(NC(=O)COc2ccccc2)c1 the results were Diaph inh CS -2, Diaphorase act 1, ROMK mod 4.1*, PMI act satM6P 1, PMI activator 1 and G6PDH counter 5.
